Data set [1] is described as follows: Antiinflammatory activity against human neutrophil assessed as inhibition of N-formyl-l-methionyl phenylalanine/cytochalasin B-induced superoxide anion generation by spectrophotometry. The format is functional, cell-based. In a few lines:
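Ferricytochrome c (0.5 mg/mL) reduction, SOD-inhibitable, with 1 mM Ca2+. Neutrophils (6 × 10^5 cells/mL) equilibrated 2 min at 37 °C, then drug or 0.1% DMSO for 5 min. Cytochalasin B 1 µg/mL preincubation, then 100 nM FMLP for 3 min. A550 monitored continuously with stirring. IC50 computed; mean ± SEM, n = 3.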

The test system of data set [2] is RAW264.7. In words: Antiinflammatory activity against mouse RAW264.7 cells assessed as reduction of lipopolysaccharide/interferon-gamma induced PGE2 production at 3 uM after 18 hrs. The format is functional. The note with it: RAW264.7, 18 h. In a few lines:
(§1)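 RAW 264.7 macrophages (passages 9–20) stimulated with LPS/IFN-γ; compound tested at 1, 3 and 10 µM. Supernatant PGE2 measured by competitive EIA: anti-PGE2 antibody plus peroxidase-PGE2 tracer, 1 h RT; TMB/H2O2 30 min; H2SO4 stop; A450. Results given as % inhibition.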

Data set [3] can be described thus: Antiinflammatory activity against mouse […] cells assessed as inhibition of lipopolysaccharide/interferon-gamma induced nitric oxide production. The format is functional, cell-based. The note with it: Mus musculus; read-out: EC50. In a few lines:
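RAW 264.7 cells in DMEM/10% FCS, passages 9–20. Nitrite induced by LPS (1 µg/mL) plus IFN-γ (50 U/mL) for 18 h with or without compound. Griess reagent (1% sulfanilamide, 0.1% naphthylenediamine in 5% H3PO4) read at OD550. EC50 calculated.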

In data set [4] the test system is RAW264.7. The data set is described as follows: Antiinflammatory activity against mouse RAW264.7 cells assessed as reduction of lipopolysaccharide/interferon-gamma induced PGE2 production at 1 uM by EIA. The data set is classed as functional. In a few lines:
as §1

The subject of a further data set is KB. The data set is described as follows: Cytotoxicity activity against human KB cells assessed as growth inhibition at 10 ug/ml after 72 hrs sulforhodamine B assay. The data set is classed as functional. In a few lines: (§2)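 Cells kept in RPMI-1640/10% FBS with antibiotics at 37 °C, 5% CO2. Trypsinized cells seeded and given compound from DMSO-diluted stock. Incubated 72 h, then fixed with 10% TCA. Stained 10 min with 0.4% sulforhodamine B in 1% HOAc, washed, dye dissolved in 10 mM Trizma. A515 read; growth relative to net protein increase of controls.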

The test system of data set [5] is RAW264.7. The data set is described as follows: Inhibition of lipopolysaccharide/interferon gamma-induced iNOS expression in mouse RAW264.7 cells by Western blot analysis. The data set is classed as functional, cell-based. In a few lines:
(§3)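 RAW 264.7 cells lysed in ice-cold RIPA buffer (25 mM Tris–HCl pH 7.2, SDS, Triton, deoxycholate, protease/phosphatase inhibitors). Protein assayed, run on 7.5% SDS-PAGE and transferred to nitrocellulose. Probed for iNOS or COX2 with HRP-anti-IgG secondary, detected by ECL. Blot re-probed for α-tubulin.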
In general terms: Immunoblotting shows a protein as a band on a membrane.

The test system of the next data set is DU-145. In words: Cytotoxicity activity against human DU145 cells assessed as growth inhibition at 10 ug/ml after 72 hrs sulforhodamine B assay. The note with it: DU-145, 72 h. The format is functional. In a few lines:
as §2
Background: The SRB assay estimates cell density from bound dye.

A short description of data set [6]: Cytotoxicity activity against human KBVIN cells assessed as growth inhibition at 10 ug/ml after 72 hrs sulforhodamine B assay. The data set is classed as functional. In a few lines:
as §2

A short description of data set [7]: Therapeutic index, ratio of CC50 for mouse […] cells to EC50 for inhibition of lipopolysaccharide/interferon-gamma induced nitric oxide production in mouse […] cells. The note with it: read-out: TI. The data set is classed as cell-based.
The test system of data set [8] is Radical scavenging activity. In words: Antioxidant activity assessed as residual DPPH radical scavenging activity. The data set is classed as functional. In general terms: DPPH is a stable violet radical that fades when it is reduced.
Data set [9] deals with RAW264.7. In words: Inhibition of lipopolysaccharide/interferon gamma-induced COX2 expression in mouse RAW264.7 cells by Western blot analysis. The data set is classed as functional, cell-based. In a few lines:
as §3

Data set [10] deals with Neutrophil. In words: Antiinflammatory activity against human neutrophil assessed as inhibition of N-formyl-l-methionyl phenylalanine-induced phosphorylation of JNK by Western blot analysis. The format is functional, cell-based. In a few lines:
(§4)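 Neutrophils given drug for 5 min at 37 °C, then FMLP (0.1 µM) for 0.5 min. Stopped on ice and centrifuged at 4 °C. Pellets lysed in HEPES pH 7.4 Triton buffer with phosphatase and protease inhibitors; 14,000 g 20 min spin. Lysate proteins run on 12% SDS-PAGE, immunoblotted, detected by ECL.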

Data set [11] can be described thus: Antiinflammatory activity against human neutrophil assessed as inhibition of N-formyl-l-methionyl phenylalanine/cytochalasin B-induced elastase release. The format is functional, cell-based. In a few lines: (§5)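 Neutrophils (6 × 10^5/mL) supplemented with 100 µM MeO-Suc-Ala-Ala-Pro-Val-p-nitroanilide, equilibrated 2 min at 37 °C, then given drug or 0.1% DMSO vehicle for 5 min. Activated with 100 nM FMLP plus 0.5 µg/mL cytochalasin B. Absorbance at 405 nm followed continuously. Release expressed as percent of drug-free activated control. IC50 computed; mean ± SEM, n = 3.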

The subject of another data set is A549. The data set is described as follows: Cytotoxicity activity against human A549 cells assessed as growth inhibition at 10 ug/ml after 72 hrs sulforhodamine B assay. The data set is classed as functional. The note with it: A549, 72 h. In a few lines: as §2
Data set [12] has as its system Neutrophil. In words: Antiinflammatory activity against human neutrophil assessed as inhibition of N-formyl-l-methionyl phenylalanine-induced phosphorylation of AKT by Western blot analysis. The format is functional, cell-based. In a few lines:
as §4

Data set [13] can be described thus: Cytotoxicity against mouse […] cells by MTT assay. The data set is classed as functional. In a few lines: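 Viability of RAW 264.7 cells taken as mitochondrial reduction of MTT to formazan. Formazan read at OD550.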
Data set [14] in a line: Antiinflammatory activity against cytochalasin B pretreated human neutrophil assessed as inhibition of elastase release. The data set is classed as functional. In a few lines:
as §5

Data set [15] relates to RAW264.7. The data set is described as follows: Antiinflammatory activity against mouse RAW264.7 cells assessed as reduction of lipopolysaccharide/interferon-gamma induced PGE2 production at 10 uM after 18 hrs. The note with it: RAW264.7, 18 h. The data set is classed as functional. In a few lines:
as §1

Molecules are shown by their SMILES. Calls of active or inactive are those of the source. The rule behind the calls is not given here.

For `O=C(O)c1cc2c([nH]c3ccccc32)c(C(=O)c2cccc(Br)c2)n1`, the results for the IC50 in [1] and in data set [11] were 2.05 µM and 2.78 µM, respectively. The inhibition (as a rule, the relative decrease from the control value, in per cent) at 3 µM in the data set with RAW264.7 [2] amounted to 100%. In addition, the EC50 (in general, the concentration needed to bring the measured effect to its halfway point) in data set [3] was 0.57 µM. Moreover, in the data set with RAW264.7 [4], the inhibition at 1 µM is 100%. In addition, the GI50 (with KB; in the data set on DU-145; in data set [6]; in the data set with A549) was more than 40 µM throughout. The result in the data set on RAW264.7 [5] and in the data set with RAW264.7 [9] was Active. Also, the selectivity ratio in data set [7] is 51. The result in [8] was inactive. In addition, the inhibition result in the data set on Neutrophil [10] and in the data set on Neutrophil [12] was “Active” each time. Moreover, in data set [13], it took 29.4 µM to reach half-maximal cytotoxicity (CC50).

`COc1cccc(C(=O)c2nccc3c2[nH]c2ccccc23)c1`: the INH in data set [14] came to 13.2 µM. For the same molecule, the IC50 (in general, the concentration that inhibits the measured activity by half) in data set [1] was more than 30 µM. Moreover, the inhibition at 3 µM in the data set with RAW264.7 [2] is 71%. The EC50 in data set [3] is 2.96 µM. Also, in the data set with RAW264.7 [4], the inhibition at 1 µM was 0%. Also, the GI50 (with KB; with DU-145; in data set [6]; in the data set with A549) was more than 40 µM in each case. The selectivity ratio in [7] was 6. In addition, the inhibition at 10 µM in the data set with RAW264.7 [15] worked out at 98%. The CC50 – broadly, the concentration at which the toxic effect on the cells reaches its halfway point – in data set [13] stood at 16.3 µM.

As to `Cc1cccc(C(=O)c2nccc3c2[nH]c2ccccc23)c1`, the IC50 in [1] and in data set [11] was more than 30 µM throughout. Further, the inhibition at 3 µM in the data set with RAW264.7 [2] stood at 100%. Also, the EC50 in data set [3] amounted to 0.2 µM. For the same molecule, in the data set with RAW264.7 [4], the inhibition at 1 µM came out at 97%. In addition, the GI50 (in the data set with KB; in the data set on DU-145; in [6]; in the data set on A549) was more than 40 µM each time. The outcome in the data set on RAW264.7 [5] and in the data set on RAW264.7 [9] was Active. Also, the selectivity ratio in data set [7] was 120. In data set [13], this molecule registered a half-maximal cytotoxic concentration (CC50) of 23.7 µM.

(Values after ChEMBL document CHEMBL1681731, “Synthesis, in vitro anti-inflammatory and cytotoxic evaluation, and mechanism of action studies of 1-benzoyl-β-carboline and 1-benzoyl-3-carboxy-β-carboline derivatives” (Bioorg Med Chem, 2011).)
